Screening results deposited in PubChem BioAssay by The Scripps Research Institute Molecular Screening Center.
Sampled rows, rich in hits. Any-hit rate of the full collection: about 1.2%.
procasp7 counter – procaspase-7 activators, primary screen, counter-screen for procaspase-3 activator project, biochemical, absorbance, HTS, human; Caspase-7 (Homo sapiens), P55210; recombinant procaspase-7, Ac-DEVD-pNA absorbance 405 nm; D23A/D198A/D206A triple mutant, cannot self-cleave; scale: DMSO 0, 5 µM enzyme 100; activation, % at 8.5 µM; hit rate 0.093% among 330,000; AID 463210, 2010;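 active = percent activation above the screen-wide mean plus 3 SD, cut at about 25% in these data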
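signal = Epi-absorbance of released pNA at 405 nm, two timepoints | assay system = Uncleavable procaspase-7 mutant enzyme | reagent = Ac-DEVD-pNA substrate, 400 µM as added | times = 1 h enzyme–compound preincubation and 2 h substrate reaction, both 25 °C | benchmarks = low DMSO alone, high DMSO plus 5 µM PC-7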
proCasp3 act – activators of human procaspase-3 D3A mutant, primary screen, biochemical, absorbance, PC-3 D3A mutant, single concentration. recombinant procaspase-3 D3A, Ac-DEVD-pNA absorbance 405 nm. AID 463141, 2010. hit rate 0.11% among 330,000. activation, % at 8.5 µM. Caspase-3 (Homo sapiens), P42574;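 active = activation above the mean of all tested compounds plus 3 SD, cut at about 21% in these data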;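 note: 0% = DMSO alone and 100% = DMSO wells spiked with extra 5 µM PC-3 D3A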
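System: Procaspase-3 D3A mutant. Medium: Zinc-free 300 mM NaCl, 50 mM HEPES, 0.01% Triton X-100. Schedule: 1 h preincubation plus 2 h reaction at 25 °C. Measured by: 405 nm absorbance of p-nitroaniline, reads at 0 and 120 min. Read-out: percent activation relative to control range.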
IDE cell activ – human IDE activators in live cells, primary screen, fluorescence polarization, HEK cells, FAbeta-B substrate; Insulin-degrading enzyme (Homo sapiens), P14735; FAbeta-B cleavage; 0% vehicle, 100% cell-free pure enzyme wells; activation, % at 5.96 µM; hit rate 0.073% among 340,000; AID 493087, 2011;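 active = activation above the mean of all tested compounds plus 3 SD, set per screening campaign, cut at about 17% in these data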
Target sequence (P14735 whole entry, looked up): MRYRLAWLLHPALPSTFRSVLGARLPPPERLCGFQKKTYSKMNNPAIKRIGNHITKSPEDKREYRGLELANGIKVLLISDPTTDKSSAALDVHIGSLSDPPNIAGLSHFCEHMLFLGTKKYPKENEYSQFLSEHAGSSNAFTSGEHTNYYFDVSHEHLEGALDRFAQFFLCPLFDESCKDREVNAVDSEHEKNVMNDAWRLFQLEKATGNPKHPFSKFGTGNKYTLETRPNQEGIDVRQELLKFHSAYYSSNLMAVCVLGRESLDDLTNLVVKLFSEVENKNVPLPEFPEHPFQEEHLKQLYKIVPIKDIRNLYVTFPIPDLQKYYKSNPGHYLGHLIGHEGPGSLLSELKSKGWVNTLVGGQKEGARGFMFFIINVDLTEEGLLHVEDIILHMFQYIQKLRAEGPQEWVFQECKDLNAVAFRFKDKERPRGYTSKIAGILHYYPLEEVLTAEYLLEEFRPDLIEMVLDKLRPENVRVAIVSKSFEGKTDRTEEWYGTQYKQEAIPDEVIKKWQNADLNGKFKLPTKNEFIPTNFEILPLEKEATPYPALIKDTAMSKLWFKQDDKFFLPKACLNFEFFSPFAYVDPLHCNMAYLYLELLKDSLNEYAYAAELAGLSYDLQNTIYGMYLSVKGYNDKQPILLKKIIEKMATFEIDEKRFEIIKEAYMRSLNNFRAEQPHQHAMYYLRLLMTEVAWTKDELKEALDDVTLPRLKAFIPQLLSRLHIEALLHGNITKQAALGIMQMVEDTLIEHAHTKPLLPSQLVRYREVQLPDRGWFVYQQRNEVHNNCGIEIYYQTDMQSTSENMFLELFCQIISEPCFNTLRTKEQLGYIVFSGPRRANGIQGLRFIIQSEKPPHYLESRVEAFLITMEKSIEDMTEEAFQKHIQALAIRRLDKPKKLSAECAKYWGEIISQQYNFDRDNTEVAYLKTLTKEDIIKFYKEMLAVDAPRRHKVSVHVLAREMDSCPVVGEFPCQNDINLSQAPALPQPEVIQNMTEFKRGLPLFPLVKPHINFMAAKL
IDE cell inh – human IDE inhibitors in live cells, primary screen, fluorescence polarization, HEK cells, FAbetaB substrate. hit rate 0.41% among 320,000. AID 434962, 2010. FAbetaB cleavage. inhibition, % at 5.59 µM;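 active = percent inhibition above the average of all tested compounds plus 3 SD, set per screening campaign, cut at about 16% in these data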;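 note: IDE supplied by intact live HEK cells; FP after avidin binding of uncleaved biotin substrate so inhibition keeps polarization high; 0% = DMSO wells and 100% = 60 µM reference IDE inhibitor Ii1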
TPT1 inhibitor – Candida albicans TPT1 enzyme inhibitors, primary screen, biochemical, fluorescence polarization; hit rate 0.81% among 300,000; recombinant caTPT1, FP RNA substrate dephosphorylation; inhibition, % at 5 µM;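 active = inhibition above the mean of all tested compounds plus 3 SD, set per screening campaign, cut at about 24% in these data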;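 note: plate controls were DMSO alone for no effect and ferristatin control at 100 nM for full effect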
TPT1 inh confirm – Candida albicans TPT1 inhibitors, confirmation, biochemical, fluorescence polarization, triplicate; shares compounds with TPT1 inhibitor; recombinant caTPT1, RNase T1 coupled; inhibition, % at 5 µM; hit rate 74% among 2,400; AID 2149, 2009;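 active = inhibition above the primary screen limit, the mean inhibition of all tested compounds plus 3 SD, cut at about 25% in these data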
RNase T1 inh – RNase T1 inhibitors, counter-screen for TPT1 inhibitor project, biochemical, fluorescence polarization. shares compounds with TPT1 inhibitor. RNase T1 cleavage, 1536-well. inhibition, % at 5 µM. hit rate 83% among 2,400;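 active = inhibition above the solvent-only control well mean plus 3 SD, limit set per screening run, cut at about 23% in these data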;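 note: plate controls were DMSO wells with enzyme for no effect and wells without RNase T1 for full effect; inhibitors block cleavage so intact labeled substrate keeps polarization high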
An asterisk follows results filed as active; · = not tested or not shown.

SMILES | procasp7 counter | proCasp3 act | IDE cell activ | IDE cell inh | TPT1 inhibitor | TPT1 inh confirm | RNase T1 inh
CN(C)c1ncc(S(=O)(=O)c2ccccc2)c(N)n1 | -5 | -2 | 11 | 4 | -1 | · | ·
CCOC(=O)c1c(NC(=S)Nc2cccc(C)c2)sc2c1CC(C)(C)SC2 | 0 | -5 | -4 | -6 | 31* | 26* | 32*
C/C(=N\NC(=O)CN1CCN(S(=O)(=O)c2ccc(C)cc2)CC1)c1ccncc1 | -3 | 1 | -4 | -1 | 0 | · | ·
O=C(O)COC(=O)Cc1ccccc1Nc1c(Cl)cccc1Cl | 3 | 2 | 2 | 1 | -2 | · | ·
Cn1cccc1/C=C1\SC(=S)N(NC(=O)c2ccccc2O)C1=O | -11 | -6 | -11 | -1 | 79* | 87* | 101*
COc1ccc(S(=O)(=O)N2CCC(C(=O)NN3CCCCC3)CC2)cc1OC | 20 | -1 | 5 | 2 | · | · | ·
CCOC(=O)c1c(CC(C)C)csc1/N=C/C1C(=O)CC(C)(C)CC1=O | 2 | -7 | -5 | -1 | 61* | 12 | 15
CCOC(=O)C1(CC2CCCCO2)CCN(C(=O)Nc2ccc3c(c2)OCO3)CC1 (stereo not drawn) | -22 | -11 | 2 | -4 | 38* | 0 | 18
Cc1ccc(NC(=O)c2noc3c2CCCCC3)cc1 | -3 | 5 | -3 | 1 | 2 | · | ·
Cc1ccc(CNc2ccc3c(c2)OCO3)c(C)c1 | -4 | 3 | · | 10 | 26* | 20 | 35*
CCN(CC)c1cccc(OCC(=O)N(C)CCC#N)c1 | -30 | -14 | 0 | -2 | 43* | 41* | 51*
c1ccc2c(c1)[nH]c1c(N3CCC4(CC3)OCCO4)ncnc12 | -6 | 6 | -4 | -1 | -2 | · | ·
O=C(C[n+]1ccccc1)N/N=C/c1ccc(Cl)c(Cl)c1 | 1 | 6 | 1 | -6 | 3 | · | ·
CCn1c(O)c(/C=N/N=C/c2ccc(OC)cc2)c2cc(C3=NNC(=O)CC3)ccc21 | -14 | -6 | -5 | 0 | 47* | 74* | 86*
CCc1ccc(CNC(=O)c2ccc3nc(C4CCCCC4)oc3c2)nc1 | -6 | 6 | -1 | 5 | -3 | · | ·
Cc1ccc(C)n1-c1cccc(C(=O)Nc2ccccc2)c1 | -7 | -1 | 8 | 3 | 38* | 40* | 50*
COc1ccc(/C=C2\SC(=S)N(CCCC(=O)Nc3ccccc3C(=O)O)C2=O)cc1OC | 2 | 0 | 5 | -6 | 39* | 70* | 77*
Cc1[nH]c2ccccc2c1/C=N/NC(=S)NC(C)C | 8 | -5 | 5 | -1 | 25* | 39* | 45*
O=C(O)c1ccc(N2C(=O)CC(SC(=Nc3ccccc3)Nc3ccccc3)C2=O)cc1 (stereo not drawn) | 3 | -7 | 1 | 7 | -1 | · | ·
COc1ccc(S(=O)(=O)N2CCN(C(=O)CCSc3ccccc3)CC2)cc1 | 4 | 5 | 1 | 2 | · | · | ·
CCOC(=O)/C(=C/C=C1\Sc2cc(C)c(C)cc2N1CC)C(C)=O | · | · | -124 | · | · | · | ·
O=c1cc(-c2ccccc2)nc2cc(-c3ccc(Br)cc3)[nH]n12 | -5 | -1 | -1 | -2 | 2 | · | ·
CCCNc1nc(-c2cc(-c3ccc(Cl)cc3)on2)cc(C(C)C)n1 | 6 | 4 | 5 | 1 | 0 | · | ·
Cc1ccccc1C(=O)N1CCN(c2ccc(NC(=O)c3cccnc3Cl)cc2)CC1 | 2 | 3 | 7 | 6 | 94* | 5 | 5
O=C(Nc1ccc(OCc2ccccc2)cc1)Nc1ccccc1C(=O)NCCCN1CCOCC1 | -1 | 5 | -4 | 3 | 2 | · | ·
SMILES | procasp7 counter | proCasp3 act | IDE cell activ | IDE cell inh | TPT1 inhibitor | TPT1 inh confirm | RNase T1 inh
O=C(N/N=C/c1ccc(N2CCOCC2)s1)c1ccc(NS(=O)(=O)c2cccs2)cc1 | -6 | -7 | -5 | 6 | 29* | 78* | 90*
O=C(O)CCCn1c(O)c(C=C2N=c3ccccc3=N2)sc1=S | -38 | -25 | 6 | -5 | 4 | · | ·
COC(=O)c1ccc(OCCN2C3=NCCN3c3ccccc32)cc1 | 11 | 1 | 8 | 1 | 37* | 1 | 4
CCNc1ccccc(C(=O)/C=C/c2ccc3c(c2)OCO3)c1=O | -19 | -9 | -2 | 3 | 26* | 15 | 19
CN(C)c1ccc(/C=N/N=C2/NC(=O)/C(=C/c3ccc([N+](=O)[O-])cc3)S2)cc1 | -8 | -12 | -1 | -2 | 44* | 49* | 63*
CCOc1ccc(C2CC(c3c(O)c4ccccc4oc3=O)=NN2c2ccccc2)cc1OC (stereo not drawn) | -2 | 1 | 4 | -4 | 69* | 80* | 82*
CN(C)S(=O)(=O)c1cccc(C(=O)Nc2ccc(Cl)cn2)c1 | 2 | 10 | 5 | -1 | 27* | 8 | 8
O=C(O)CC(C(=O)O)N1C(=O)/C(=C/C=C/c2ccco2)SC1=S (stereo not drawn) | -20 | -15 | -5 | 1 | 67* | 29* | 36*
Cc1c(C(=O)N(C)Cc2nc3ccccc3c(=O)[nH]2)oc2ccccc12 | -7 | -1 | 2 | 5 | · | · | ·
Cc1ccc2c(c1)c(/C=C/c1cc[n+](C)cc1)c(C)n2C | · | · | -60 | · | · | · | ·
CN1CCN(/N=C/c2ccc(-c3ccc([N+](=O)[O-])cc3Cl)o2)CC1 | -14 | -12 | -2 | 5 | 30* | 35* | 49*
O=C(Nc1ccccc1C(F)(F)F)c1ccc2nccnc2c1 | 15 | 2 | 2 | 3 | 39* | 7 | 11
O=C(CCN1C(=O)/C(=C/c2cccs2)SC1=S)Nc1cccc(C(=O)O)c1 | -23 | -11 | -2 | 9 | 53* | 48* | 63*
CC1=Nc2ccccc2/C1=C\c1nc(-c2ccccc2)oc1O | -20 | 15 | -1 | 3 | 80* | 99* | 108*
O=C(c1ccc(-c2ccc([N+](=O)[O-])cc2)o1)N1CCCCCCC1 | -11 | -8 | -7 | -4 | · | · | ·
CCOC(=O)C1CCCN(Cc2nc(CC3CC3)no2)C1 (stereo not drawn) | 2 | -2 | 3 | 1 | -1 | · | ·
